What is called IC50 is the concentration that gives 50% inhibition. A high value points to weaker potency in that assay.

Experiment [1] addresses 72 kDa type IV collagenase (Homo sapiens, UniProt P08253). In words: Inhibition of MMP2. The method, boiled down:
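Run in borate buffer (50 mM, pH 8.5) with succinylated gelatin as substrate. Enzyme and inhibitor were preincubated 30 min at 37 °C, then substrate was added for 60 min at 37 °C. Picrylsulfonic acid (0.03%) was added for 20 min at room temperature. Absorbance was read at 450 nm, and % inhibition was calculated against uninhibited and blank wells.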

The target of another experiment is Aminopeptidase N (Homo sapiens, UniProt P15144). In words: Inhibition of aminopeptidase N. In short, it runs like this: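 Enzyme and inhibitor were preincubated in sodium phosphate buffer (50 mM, pH 7.2) for 30 min at 37 °C. L-leucine p-nitroanilide was then added and incubated a further 60 min at 37 °C. Absorbance at 405 nm was used to calculate inhibition rates.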
Chain of Aminopeptidase N (P15144 whole entry): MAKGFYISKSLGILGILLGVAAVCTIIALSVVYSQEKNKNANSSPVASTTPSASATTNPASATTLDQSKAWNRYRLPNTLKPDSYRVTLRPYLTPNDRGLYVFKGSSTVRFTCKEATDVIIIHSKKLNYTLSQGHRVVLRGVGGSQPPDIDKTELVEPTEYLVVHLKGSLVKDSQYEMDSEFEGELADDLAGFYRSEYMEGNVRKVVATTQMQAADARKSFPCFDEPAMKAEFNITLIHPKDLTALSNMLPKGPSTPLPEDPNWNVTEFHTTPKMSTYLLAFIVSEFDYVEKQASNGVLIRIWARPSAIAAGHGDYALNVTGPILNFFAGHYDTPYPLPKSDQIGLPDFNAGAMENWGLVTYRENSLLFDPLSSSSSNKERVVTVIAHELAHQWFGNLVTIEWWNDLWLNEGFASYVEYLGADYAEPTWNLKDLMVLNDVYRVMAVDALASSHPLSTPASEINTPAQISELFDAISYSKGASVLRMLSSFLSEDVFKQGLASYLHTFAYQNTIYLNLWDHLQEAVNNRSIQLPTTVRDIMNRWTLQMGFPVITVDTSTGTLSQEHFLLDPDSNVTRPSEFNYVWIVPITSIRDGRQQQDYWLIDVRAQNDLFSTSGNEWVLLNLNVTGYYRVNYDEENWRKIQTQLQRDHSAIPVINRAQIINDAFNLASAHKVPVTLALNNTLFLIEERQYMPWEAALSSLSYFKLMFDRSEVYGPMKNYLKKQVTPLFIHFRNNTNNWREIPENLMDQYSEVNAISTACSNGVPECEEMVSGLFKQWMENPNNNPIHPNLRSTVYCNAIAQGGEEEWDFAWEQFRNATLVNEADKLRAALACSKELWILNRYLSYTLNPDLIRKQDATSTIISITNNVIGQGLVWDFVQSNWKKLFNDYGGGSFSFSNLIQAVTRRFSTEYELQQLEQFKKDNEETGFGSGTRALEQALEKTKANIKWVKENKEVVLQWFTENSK

Chain of 72 kDa type IV collagenase (P08253 whole entry): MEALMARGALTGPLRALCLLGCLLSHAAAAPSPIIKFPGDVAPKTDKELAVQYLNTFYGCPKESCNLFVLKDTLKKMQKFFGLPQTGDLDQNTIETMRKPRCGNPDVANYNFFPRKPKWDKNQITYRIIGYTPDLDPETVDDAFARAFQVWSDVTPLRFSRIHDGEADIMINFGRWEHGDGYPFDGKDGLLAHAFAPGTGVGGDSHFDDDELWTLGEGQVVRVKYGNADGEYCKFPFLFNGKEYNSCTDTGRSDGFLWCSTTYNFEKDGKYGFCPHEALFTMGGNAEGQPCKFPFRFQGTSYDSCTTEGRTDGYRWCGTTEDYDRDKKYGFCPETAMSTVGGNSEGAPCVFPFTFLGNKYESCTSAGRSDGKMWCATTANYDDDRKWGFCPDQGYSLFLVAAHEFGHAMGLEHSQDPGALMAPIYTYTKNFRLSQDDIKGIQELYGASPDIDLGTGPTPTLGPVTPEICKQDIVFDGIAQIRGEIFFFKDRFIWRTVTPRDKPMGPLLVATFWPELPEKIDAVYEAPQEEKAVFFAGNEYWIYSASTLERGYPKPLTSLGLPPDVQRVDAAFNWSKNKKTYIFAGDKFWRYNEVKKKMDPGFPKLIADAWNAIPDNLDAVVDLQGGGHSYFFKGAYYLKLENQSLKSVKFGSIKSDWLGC

Turning to `COC(=O)[C@@H]1CC2(CN1S(=O)(=O)c1ccc(C)cc1)OCCCO2`, the 50% inhibitory concentration (IC50) in experiment [1] turned out to be 0.2 µM; on Aminopeptidase N it was 174 µM.

Regarding `COC(=O)[C@@H]1C[C@@H](O)CN1S(C)(=O)=O` (relative stereo), the results for the IC50 (in experiment [1]; against Aminopeptidase N) were 7.1 µM and 41.6 µM, respectively.

For `COC(=O)[C@@H]1C[C@@H](O)CN1S(=O)(=O)c1ccccc1` (relative stereo), the IC50 in experiment [1] was determined as 0.8 µM; against Aminopeptidase N, 53.8 µM.

On to `Cc1ccc(S(=O)(=O)N2CC3(C[C@H]2C(=O)NO)OCCCCO3)cc1`, for which the half-maximal inhibitory concentration (IC50) in experiment [1] was 0.008 µM; at Aminopeptidase N, 73.2 µM.

Turning to `COC(=O)[C@@H]1CC(=O)CN1S(=O)(=O)c1ccc(C)cc1`, the IC50 was found to be 0.4 µM in experiment [1] and 54.9 µM against Aminopeptidase N.

For `COC(=O)[C@@H]1CC2(CN1S(=O)(=O)c1ccccc1)OCCCO2`, the values for the IC50 (in experiment [1]; against Aminopeptidase N) were 1.1 µM and 168 µM, respectively.

In the case of `COC(=O)[C@@H]1CC2(CN1S(=O)(=O)c1ccc(C)cc1)OCCCCO2`, the concentration for half-maximal inhibition (IC50) was 0.3 µM in experiment [1] and 124 µM at Aminopeptidase N.

As for `O=C(NO)[C@@H]1CC2(CN1S(=O)(=O)c1ccccc1)OCCCCO2`, the values for the 50% inhibitory concentration (IC50) (in experiment [1]; at Aminopeptidase N) were 0.012 µM and 107 µM, respectively.

With `COC(=O)[C@@H]1CC2(CN1S(=O)(=O)c1ccccc1)OCCCCO2`, the IC50 was 1.5 µM in experiment [1] and 135 µM at Aminopeptidase N.

For the molecule `Cc1ccc(S(=O)(=O)N2CC3(C[C@H]2C(=O)NO)OCCCO3)cc1`, the concentration for half-maximal inhibition (IC50) came out at 0.006 µM in experiment [1] and 61.8 µM against Aminopeptidase N.

For the molecule `COC(=O)[C@@H]1C[C@@H](O)CN1S(=O)(=O)c1ccc(C)cc1` (relative stereo), the IC50 in experiment [1] is 0.1 µM; against Aminopeptidase N it was 38.4 µM.

For the molecule `O=C(NO)[C@@H]1CC2(CN1S(=O)(=O)c1ccccc1)OCCCO2`, the figures for the IC50 (in experiment [1]; against Aminopeptidase N) were 0.011 µM and 82.7 µM, respectively.

In the case of `COC(=O)[C@@H]1CC(=O)CN1S(=O)(=O)c1ccccc1`, the concentration for half-maximal inhibition (IC50) in experiment [1] was found to be 2 µM; on Aminopeptidase N it was 75.8 µM.

As for `COC(=O)[C@@H]1CC2(CN1S(=O)(=O)c1ccccc1)OCCO2`, the concentration for half-maximal inhibition (IC50) was found to be 0.2 µM in experiment [1] and 151 µM on Aminopeptidase N.

As for `O=C(NO)[C@@H]1CC2(CN1S(=O)(=O)c1ccccc1)OCCO2`, the IC50 in experiment [1] was 0.008 µM; on Aminopeptidase N, 57.8 µM.

Turning to `COC(=O)[C@@H]1CC2(CN1S(=O)(=O)c1ccc(C)cc1)OCCO2`, the IC50 in experiment [1] turned out to be 0.1 µM; against Aminopeptidase N, 156 µM.

`Cc1ccc(S(=O)(=O)N2CC3(C[C@H]2C(=O)NO)OCCO3)cc1`: the concentration for half-maximal inhibition (IC50) is 0.003 µM in experiment [1] and 48.5 µM at Aminopeptidase N.

Turning to `COc1ccc(/C=C/C(=O)N2C[C@@H](NC(=O)c3cccnc3)C[C@H]2C(=O)NO)cc1OC`, the IC50 in experiment [1] was found to be 0.009 µM; at Aminopeptidase N, 142 µM.

For the molecule `COC(=O)[C@@H]1CC(=O)CN1S(C)(=O)=O`, the IC50 in experiment [1] stood at 9.5 µM; against Aminopeptidase N, 92.6 µM.

The record behind these values is ChEMBL document CHEMBL1150307, “Design, synthesis and evaluation of novel sulfonyl pyrrolidine derivatives as matrix metalloproteinase inhibitors” (Bioorg Med Chem, 2008).
